APP transl inh – APP translation inhibition. inhibition, % at 2 µM. 190,000 compounds, 0.82% hits. SH-SY5Y APP 5'UTR-luciferase reporter, luminescence;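 active means inhibition above a set limit, derived from the sample mean plus 3 SD, cut at about 45% in these data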
Ba/F3 V617F tox – loss of viability in JAK2V617F-driven Ba/F3 cells; Ba/F3 EpoR-JAK2V617F viability, ATP luminescence; inhibition, % at 5.6 µM; 220,000 compounds, 1.1% hits; AID 1446;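 active means inhibition above the campaign mean plus 3 SD over all tested compounds, cut at about 24% in these data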;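 further: cytokine-independent growth of Ba/F3 cells driven by EpoR plus mutant JAK2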
Lmaj promast – reduces viability of Leishmania major promastigotes; resazurin fluorescence viability; inhibition, % at 10 µM; 200,000 compounds, 9% hits; in the data active means inhibition above about 50%;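 further: promastigotes grown with compound for 44 hours at 28 °C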
BaF3 tox – parental Ba/F3 viability inhibition as JAK2V617F counter-screen; inhibition, % at 5.6 µM; CellTiter-Glo ATP luminescence; AID 1486; 220,000 compounds, 1.1% hits;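 active means inhibition above a per-campaign cutoff, the mean inhibition of all tested compounds plus 3 SD, cut at about 27% in these data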
bCat nuc transl – alters nuclear translocation of beta-catenin in HeLa cells; AID 1665; 190,000 compounds, 0.3% hits; immunofluorescence imaging; nuclear translocation activity, % at 5 µM;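 active means nuclear translocation activity above 50% at 5 µM, with a well cell count of 50 or more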;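 further: per-cell ratio of nuclear to cytoplasmic median beta-catenin stain intensity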
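assay system = human HeLa cells, endogenous beta-catenin | times = compound treatment 24 h, 37°C, 5% CO2 | detection = Anti-beta-catenin immunofluorescence on PFA-fixed, Triton-permeabilized cells, DAPI nuclei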
MT stabilize HCS – stabilizes microtubules in HeLa cells; 200,000 compounds, 0.83% hits; % tubulin-high responders, % at 10 µM; HeLa tubulin immunostaining HCS, 24 h; share of cells brighter than vehicle mean+2SD;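 active means plate Z-score above 3 for both tubulin-high and condensed-nucleus cell shares, with cell loss under 80%, at 10 µM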;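 further: anti alpha tubulin signal scored within the nucleus-defined area of each cell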
Numbers stand for hits; – = inactive; · = not tested or not shown. Only some compounds are listed: those with a hit (about 9.6% of all), similar ones and a draw of the others.

SMILES	APP transl inh	Ba/F3 V617F tox	Lmaj promast	BaF3 tox	bCat nuc transl	MT stabilize HCS
Cc1ccc(OCCCN2CCCC2)c(C)c1	–	–	97	–	·	–
Cc1cc(C)c2nc(SCC(=O)Nc3ccccc3N3CCOCC3)c(C#N)cc2c1	–	–	–	–	·	–
CC(Oc1ccc(Cl)cc1Cl)C(=O)NCCCN1CCOCC1 (stereo not drawn)	·	–	90	–	·	–
Cc1ccc(CN2CCN(/N=C/C(Br)=C\c3ccccc3)CC2)cc1	·	–	·	–	–	·
N#Cc1ccccc1Sc1ccccc1C(=O)Nc1ccccc1	–	–	–	–	–	–
CC1CCCC2(C1)NC(=S)N(c1ccccc1)N2 (stereo not drawn)	–	–	83.6	–	–	–
O=C(NCCNCc1ccc(F)cc1)c1ccco1	–	–	53.9	–	–	–
CN1CCC(=NNC(=O)c2ccc(N(Cc3ccccc3Cl)S(C)(=O)=O)cc2)CC1	–	–	–	–	–	–
COC(=O)c1[nH]c2c(c1C)C(=O)CC(c1ccccc1)C2 (stereo not drawn)	96	74	–	75	56	–
Cc1ccc(NNC(=O)C(=O)N2CCCCC2)cc1	–	–	66	–	–	–
Cc1cccc(OCc2nnc(SCc3nc4ccccc4c(=O)[nH]3)o2)c1	–	–	–	–	–	–
O=C(N/N=C/c1ccc(F)cc1)c1cc(-c2ccco2)nc2ccccc12	–	–	–	–	53	–
CCc1ccc(N(C(=O)Cn2nnc(-c3ccccc3)n2)C(C(=O)NC2CCCCC2)c2ccccn2)cc1 (stereo not drawn)	–	–	–	–	–	–
CCCCCCn1c(Br)nc2c1c(=O)n(C)c(=O)n2C	–	–	–	–	–	–
Cc1cc(C)c2nc(NC(=O)c3ccc(OCC4CCCO4)cc3)sc2c1 (stereo not drawn)	–	–	73	–	·	–
COc1ccccc1C1(CCNS(=O)(=O)c2ccc(C)cc2)CCOC(C(C)C)C1 (stereo not drawn)	–	–	83	–	–	–
Cc1ccc(NC(=O)CSc2nc3ccccc3c(=O)n2CCCC(=O)N2CCCC2)cc1	–	–	–	–	–	–
Cc1ccc(S(=O)(=O)NCc2ccncc2)cc1	–	36.8	–	47.3	·	–
Cc1noc(/C=C/c2cccs2)c1S(=O)(=O)N1CCC(C(=O)NCCCN2CCC(C)CC2)CC1	–	–	90	–	–	–
NC(=O)NC(=O)c1nccnc1C(=O)O	·	–	·	–	–	·
CCC1C(c2ccccc2)N(C)C(c2ccccc2)CC1(O)c1ccccc1 (stereo not drawn)	–	–	53	–	–	–
O=C(NCc1nc2ccccc2[nH]1)C1=C[C@H](c2ccccc2)C[C@H](OCc2ccc(CO)cc2)O1	–	–	–	–	–	–
CSc1nnc2c3cc(C)ccc3n(Cc3ccccc3)c2n1	–	–	–	–	–	–
Cc1ccc(NC(=O)CN(C)C(=O)CCOc2cccc(C)c2)cc1	–	–	–	–	–	–
Cc1ccc2c(c1)c1c(n2CC(O)CNC2CCCCC2)CCCC1 (stereo not drawn)	–	–	101	–	–	36
SMILES	APP transl inh	Ba/F3 V617F tox	Lmaj promast	BaF3 tox	bCat nuc transl	MT stabilize HCS
Cc1ccc2[nH]c(=O)c(C(c3nnnn3CC3CCCO3)N3CCCc4ccccc43)cc2c1 (stereo not drawn)	–	–	–	–	–	–
Cc1cccc(CCNC(=O)c2nnc(Cc3ccc(Cl)cc3)o2)c1	–	–	–	–	–	–
COc1cccc(/C=C/C(=O)c2ccc(C)c([N+](=O)[O-])c2)c1	–	–	76.2	–	·	–
CCOc1cc(CNCc2cccnc2)ccc1OCC(=O)NC(C)(C)C	–	–	83.1	–	–	–
Cc1cc(C(=O)CN2C(=O)c3ccccc3S2(=O)=O)c(C)n1CC1CCCO1 (stereo not drawn)	86	–	–	–	–	–
CN(C)/C=C(\C#N)C(=O)N/N=C/c1ccccc1	–	–	–	–	–	–
O=C1C(Cc2ccc(Br)cc2)SC(=Nc2ccccc2)N1c1ccccc1 (stereo not drawn)	–	–	54	–	–	–
CC1CN(S(=O)(=O)c2ccc(C(=O)Nc3nnc(-c4ccc5c(c4)CCCC5)o3)cc2)CC(C)O1 (stereo not drawn)	–	–	99	–	·	–
CSCCC(NC(=O)c1ccc([N+](=O)[O-])cc1Cl)C(=O)OCC(=O)C12CC3CC(CC(C3)C1)C2 (stereo not drawn)	–	–	99	–	·	–
CCOC(=O)c1nc(SC)n(C)c1C(=O)OCC	·	–	·	–	–	·
COc1ccc(NC(=O)CSc2nnc(NC(=O)c3ccc(S(=O)(=O)N4CCOCC4)cc3)s2)cc1	–	–	76.1	–	–	–
Cc1ccc2c(c1)c(C)c(C)n2CC(O)CN1CCCCC1C (stereo not drawn)	·	–	–	–	·	–

Compound activity (PubChem BioAssay)
